Compounds with a hit are over-represented: about 1.2% of the library has one in this group of screens.
proCasp7 act = counter-screen: procaspase-7 (human) activation. P55210. recombinant procaspase-7, Ac-DEVD-pNA absorbance 405 nm; D23A/D198A/D206A triple mutant, cannot self-cleave; scale: DMSO 0, 5 µM enzyme 100. activation, % at 8.5 µM. 330,000 compounds, 0.093% hits. AID 463210;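 active = percent activation above the screen-wide mean plus 3 SD, cut at about 25% in these data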
Target sequence (P55210 whole entry D23A/D198A/D206A): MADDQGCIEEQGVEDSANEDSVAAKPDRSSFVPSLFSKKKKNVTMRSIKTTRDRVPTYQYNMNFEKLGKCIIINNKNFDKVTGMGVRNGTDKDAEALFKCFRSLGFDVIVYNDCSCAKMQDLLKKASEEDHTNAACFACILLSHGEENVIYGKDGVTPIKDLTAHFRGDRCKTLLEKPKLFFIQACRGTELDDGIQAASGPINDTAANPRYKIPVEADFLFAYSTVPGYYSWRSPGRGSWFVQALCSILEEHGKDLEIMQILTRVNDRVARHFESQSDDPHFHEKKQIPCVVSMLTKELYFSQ
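Replicates: singlicate. Assay system: Procaspase-7 triple mutant (PC-7 D3A). Signal: 405 nm absorbance of p-nitroaniline. Times: 1 h preincubation, 2 h reaction. Buffer or medium: Zinc-free HEPES pH 7.4 with 300 mM NaCl, 0.01% Triton X-100. Also added: DEVD-pNA substrate. Benchmarks: DMSO wells as 0%, DMSO with 5 µM added PC-7 as 100%.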
PP1 counter = PP1-alpha (human) inhibition in PP5 counter-screen; purified PP1alpha, OMFP fluorescence; inhibition, % at 6.7 µM; 320,000 compounds, 0.9% hits;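 active = inhibition above the mean inhibition of all tested compounds plus 3 SD, computed separately for each screening campaign, cut at about 15% in these data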
PP5 primary = blocks human protein phosphatase 5 activity; purified PP5c, OMFP substrate fluorescence; inhibition, % at 6.7 µM; 320,000 compounds, 0.18% hits;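 active = inhibition above the campaign's mean inhibition across all tested compounds plus 3 SD, cut at about 9.5% in these data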;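 note: 0% = DMSO only and 100% = 100 µM cantharidin control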
procasp3 activ = activators of human procaspase-3; P42574; recombinant procaspase-3 D3A, Ac-DEVD-pNA absorbance 405 nm; activation, % at 8.5 µM; 330,000 compounds, 0.11% hits; AID 463141;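 active = activation above the mean of all tested compounds plus 3 SD, cut at about 21% in these data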;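 note: 0% = DMSO alone and 100% = DMSO wells spiked with extra 5 µM PC-3 D3A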
Target sequence (P42574 whole entry D9A/D28A/D175A): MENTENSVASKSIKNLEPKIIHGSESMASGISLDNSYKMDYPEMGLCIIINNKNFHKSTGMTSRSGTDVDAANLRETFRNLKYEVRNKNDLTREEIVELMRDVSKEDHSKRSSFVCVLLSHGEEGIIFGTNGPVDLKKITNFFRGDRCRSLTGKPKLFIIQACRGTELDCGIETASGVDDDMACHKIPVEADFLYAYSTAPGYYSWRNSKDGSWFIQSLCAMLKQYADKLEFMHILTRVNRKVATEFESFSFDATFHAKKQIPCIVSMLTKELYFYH
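Technique: 405 nm absorbance of p-nitroaniline, reads at 0 and 120 min; Test system: Procaspase-3 D3A mutant; Incubation: 1 h enzyme-compound preincubation, then 2 h substrate reaction, 25 °C; Repeats: singlicate, each compound tested once; Benchmarks: low control DMSO wells, high control DMSO plus 5 µM PC-3 D3A.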
PP1 confirm = human PP1 phosphatase inhibition, confirmation; shares compounds with PP1 counter; purified PP1alpha, OMFP substrate fluorescence; inhibition, % at 6.7 µM; 1,900 compounds, 52% hits; AID 2358;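 active = mean PP1 inhibition above a set limit taken from the earlier primary screen, cut at about 15% in these data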
PP5 counter = counter-screen for PP1 inhibitors: human PP5 phosphatase inhibition; shares compounds with PP1 counter; purified PP5c, OMFP fluorescence; inhibition, % at 6.7 µM; 1,900 compounds, 4% hits;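 active = mean PP5 inhibition over triplicate wells above about 9.5% taken from the earlier PP1 screen, limit read from the data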
* marks the source's active call; other numbers are inactive results; / = no result given.

SMILES	proCasp7 act	PP1 counter	PP5 primary	procasp3 activ	PP1 confirm	PP5 counter
COC(=O)c1ccccc1NC1=C/C(=N\S(=O)(=O)c2ccc(C(=O)O)cc2)c2ccccc2C1=O	-25	5	9	-12	/	/
COc1ccc(Cl)cc1/C=C/c1ccc2cccc(O)c2n1	2	18*	2	1	16*	-3
C=CCNc1sc(C(=O)c2ccc(C)cc2)c(N)c1C#N	-6	4	4	-113	/	/
CCOC(=O)N1CCN(S(=O)(=O)c2ccc(C(=O)Nc3nnc(C4CC4)o3)cc2)CC1	-8	14	-1	3	/	/
CCn1c(SCC(=O)c2ccc3c(c2)Cc2ccccc2-3)nnc1-c1ccc(N)cc1	-5	21*	-1	-10	20*	-3
O=c1[nH]c(CSc2nnc(Nc3ccccc3)s2)nc2ccccc12	1	28*	-2	9	18*	-3
CCc1ccc2[nH]c(=O)c(CN(Cc3ccc4c(c3)OCO4)Cc3nnnn3C3CCCC3)cc2c1	-1	21*	4	-12	6	2
CN(C(=O)COC(=O)C1CCN(S(=O)(=O)c2ccc3c(c2)OCCO3)CC1)C1CCS(=O)(=O)C1 (stereo unspecified)	0	-3	-2	11	/	/
O=C1C(=O)N(Cc2ccco2)C(c2cccc(Cl)c2)/C1=C(\O)c1ccc2c(c1)OCCO2 (stereo unspecified)	-10	19*	2	-3	5	7
CCCN(CC(=O)Nc1ccccc1OC)C(=O)c1cccc(S(=O)(=O)Nc2ccc(OC)cc2)c1	0	-4	2	-7	/	/
CCCCCCCCCCOC(=O)Cn1c(COc2ccccc2C)[n+](C)c2ccccc21	5	44*	6	-6	16*	4
Cc1ccc(NC(=O)c2ccc(=O)[nH]c2)cc1S(=O)(=O)N1CCCCCC1	15	/	/	2	/	/
COc1ccc2nc(N3CCCC(C(=O)NCCCN4C(C)CCCC4C)C3)sc2c1 (stereo unspecified)	-3	11	-2	3	/	/
COc1ccccc1N1CCN(Cc2ccc(OC)c(OC)c2OC)CC1	-3	-2	0	0	/	/
O=C(N/N=C/c1ccco1)c1cc(-c2ccccc2)nc2ccccc12	7	1	-2	14	/	/
O=C(CCN1C(=O)/C(=C/c2ccco2)SC1=S)Nc1ccc(C(=O)O)c(O)c1	-14	2	3	-11	/	/
O=C(Nc1cccc(S(=O)(=O)N2CCOCC2)c1)[C@@H]1CCCN1S(=O)(=O)c1ccc(Cl)cc1	-5	-3	0	2	/	/
CC(=O)c1ccc(N2CCN(C(=O)c3ccc(Cn4c(=S)[nH]c5ccc(N6CCOCC6)cc5c4=O)cc3)CC2)cc1	-5	45*	1	-6	29*	2
Cc1cc(C(=O)CSc2nn(-c3ccccc3)c(=S)s2)c(C)n1Cc1ccco1	-7	20*	3	-3	15	-2
Cc1ccc(C(=O)NN2CCOCC2)cc1	-7	1	-1	2	/	/
Cc1ccc(NC(=O)C2C3CCC(O3)C2C(=O)O)cc1C (stereo unspecified)	3	81*	83*	-5	22*	43*
COc1ccc2[nH]c3c(C)c4ccncc4c(C)c3c2c1	-3	35*	7	-4	17*	-1
O=C(COC(=O)c1ccc(Br)cc1)NC(=O)NCc1ccccc1	-11	3	1	2	/	/
COC(=O)C1(CC2CC(c3ccncc3)=NO2)CCN(C(=O)OC(C)(C)C)CC1 (stereo unspecified)	4	1	0	-3	/	/
COc1ccc(/C=C/C(=O)NC(=S)Nc2cc([N+](=O)[O-])ccc2O)cc1OC	-17	43*	2	-8	39*	-2
SMILES	proCasp7 act	PP1 counter	PP5 primary	procasp3 activ	PP1 confirm	PP5 counter
Cc1ccc(-c2cc(-c3ccco3)c3c(N)c(C(=O)NN)oc3n2)cc1	-6	18*	3	-1	13	6
O=C(NCCO)c1ccc2nc(-c3ccco3)c(-c3ccco3)nc2c1	-28	2	0	-11	/	/
CC1=NOC(=O)/C1=C/c1ccc(-c2ccc(Cl)cc2)o1	-12	18*	2	-5	49*	-2
O=C1CNC(=S)N1c1nc2ccccc2s1	-4	25*	-2	-11	-1	-4
c1ccc(C2=Nn3c(nnc3-c3n[nH]c4c3CCC4)SC2)cc1	6	4	3	4	/	/
O=C(CSc1nnc(-c2ccc(O)cc2)n1Cc1ccco1)c1cccs1	-17	30*	4	-9	-7	-8
CCOc1ccc2nc(NC3=NC(c4ccc(OC)cc4)CC(=O)N3)nc(C)c2c1 (stereo unspecified)	-9	39*	4	0	11	-2
Clc1ccc(C(Cn2ccnc2)OCc2c(Cl)cccc2Cl)c(Cl)c1 (stereo unspecified)	-5	26*	5	-7	18*	-3
COc1ccc(NS(=O)(=O)c2ccc3c(c2)[C@H]2C=CC[C@H]2[C@@H](c2ccc(C(=O)O)cc2)N3)cc1	-8	19*	3	-1	6	-2
C=CCn1c(O)c2ccc(C(=O)N=NC(=O)COc3ccccc3F)cc2c1O	2	1	0	2	/	/
CCCCCCSc1cc(-c2nc3cc(C)ccn3c2NC2CCCCC2)ccc1OC	-13	22*	2	-11	11	-3
CCOC(=O)c1c(N2C(=O)Nc3cc(Cl)c(Cl)cc3N2O)sc2c1CCCCC2	1	19*	3	-3	17*	0
COc1cc(N)c(C(=O)c2nccc3cc(OC)c(OC)cc23)cc1OC	7	-1	1	0	/	/
Oc1c(C(c2ccc(Cl)cc2)N2CCCC2)cc(Cl)c2cccnc12 (stereo unspecified)	-1	25*	5	4	22*	-2
CCCc1cc(=O)n2[nH]c(C)c(-c3ccccc3)c2n1	7	0	-2	4	/	/
O=C(NCC1CCCO1)c1ccc(Br)c(S(=O)(=O)N2CCOCC2)c1 (stereo unspecified)	-3	-3	-1	4	/	/
COc1ccc(NC(=O)CN(C)C(=O)c2c(C)nn(-c3ccccc3)c2Cl)cc1	5	20*	-2	3	-3	0
NS(=O)(=O)c1ccc(CNC(=O)c2ccc(C(=O)c3ccccc3)cc2)cc1	-8	/	/	-5	/	/
CCOc1ccc(S(=O)(=O)NCCCN2CCOCC2)cc1	9	23*	3	5	-4	-7
CCN(c1ccccc1)S(=O)(=O)c1ccc(C(=O)Nc2nnc(COC)o2)cc1	0	14	0	0	/	/
Cc1ccc2nc(N3C(=O)C(O)=C(C(=O)c4ccco4)C3c3cccs3)sc2c1 (stereo unspecified)	-58	28*	3	-12	28*	0

Compound activity: PubChem, The Scripps Research Institute Molecular Screening Center
